For data set [1], the system named is P-glycoprotein (Pgp). Conditions: cited from earlier work.
The nature of data set [2]: Kinetic solubility study of SNMSDs and EDR in SIF pH 6.8. The data set is classed as physicochemical.
A short description of data set [3]: In vitro dissolution study. The data set is classed as physicochemical. The method, boiled down: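 USP type II (paddle) apparatus at 37°C and 50 rpm, with 900 mL of SGF (pH 1.2) or SIF (pH 6.8). Samples were taken at 5, 15, 30, 45, 60, 90 and 120 min, with media replaced, then passed through a 0.45 µm filter and diluted with mobile phase as needed. They were quantified by HPLC-UV at 240 nm (water:methanol:acetic acid 100:100:1, 1 mL/min). Release data were fitted to zero-order, first-order, Higuchi, Hixson–Crowell and Korsmeyer–Peppas models. f1 and f2 were calculated comparing the unformulated and formulated drug profiles.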

For data set [4] the following is noted: cited from earlier work.
Data set [5] can be described thus: Solubility of EDR, PM and NEF in simulated body fluids and water.
Data set [6] relates to UGT enzymes. Conditions: cited from earlier work.
For data set [7] the following is noted: pH 8–10; cited from earlier work.
A short description of data set [8]: Miscibility study: solubility of EDR in polymeric carrier solutions. The conditions noted are these: 10% (w/v) polymer in water.
In data set [9] the test system is glucuronidation of EDR in rat liver microsomes. Description: Microsomal incubation assay of EDR glucuronidation. The data set is classed as in vitro ADME. Conditions: SOL 1%.
[10] abbreviates: dissolution profiles in SGF vs SIF.

In brackets after ≈: the same amount, converted by molar mass.

Usually solubility stands for how much of the substance goes into solution per volume. A lower solubility goes with little dissolved substance.

Take `CC1=NN(c2ccccc2)C(=O)C1` [EDR, 3-methyl-1-phenyl-2-pyrazolin-5-one]: the “substrate of P-glycoprotein (Pgp)” value in data set [1] is “substrate”. This compound also gave a solubility in data set [2] of 2290 ± 320 µg/mL (≈ 13.1 mM). In addition, in data set [3] (SGF), the “release kinetic model followed” value is given as “Hixson–Crowell”, the “release kinetics: First order” value is 0.834, the “release kinetics: Higuchi matrix” value amounted to 0.8501 and the “release kinetics: Hixson–Crowell” value is recorded as 0.9216. Moreover, in data set [3] (SGF), the “release kinetics: Korsmeyer–Peppas” value worked out at 0.8636 and the “release kinetics: Zero order” value was 0.6077. Moreover, the “release / dissolution in SGF” value in [3] (SGF (pH 1.2), within 15 min) is on record as 100%. Further, in data set [3] (SIF), the “release kinetic model followed” value is listed as “Korsmeyer–Peppas”, the “release kinetics: First order” value is 0.9609, the “release kinetics: Higuchi matrix” value amounted to 0.97 and the “release kinetics: Hixson–Crowell” value is 0.9718. In data set [3] (SIF), the “release kinetics: Korsmeyer–Peppas” value is 0.9895, the “release kinetics: Zero order” value is 0.7947 and the release mechanism result is “anomalous transport (non-Fickian)”. Besides, the “release in SIF” value in data set [3] (SIF (pH 6.8), in 120 min) stood at 85%. In [3] (setting [10]), the “f1 value (dissimilarity factor)” value amounted to 26 and the “f2 value (similarity factor)” value is on record as 14. For the same compound, the dissolution in [3] (within 15 min in the 900 mL of dissolution media) is listed as 100%. The “solubility in SGF” value in data set [4] was 8260 ± 1420 µg/mL (≈ 47.4 mM). Also, the “solubility in SGF (pH 1.2) compared to solubility in water” value in [5] (SGF pH 1.2) is 4.46 fold. Also, the “solubility in SIF compared to solubility in water” value in data set [5] (SIF pH 6.8 and 7.4) is reported as “insignificant difference”. The “substrate of UGT enzymes” value in data set [6] is reported as “substrate”. Moreover, the “degradation at alkaline conditions” value in data set [7] was “dramatic degradation”.
As to hydroxypropyl-β-cyclodextrin [HP-β-CD], the “improvement in the aqueous solubility of EDR” value in data set [8] is on record as 3.49 fold.
As to `CC1(C)C2CCC1(C)C(O)C2` (stereo not drawn) [borneol], in data set [9], the “inhibitory effect on glucuronidation of EDR” value came to 37.56%.
